Measured values: ChEMBL document CHEMBL2062474, “Discovery and preliminary SAR of bisbenzylisoquinoline alkaloids as inducers of C/EBPα” (Bioorg Med Chem, 2012)

Tests used:
[1] = Cytotoxicity against human U937 cells assessed as cell growth at 50 uM after 24 hrs by alamar blue assay; assay type: cell-based, U-937; settings: read-out: Activity
How it was run: (§1)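 U937 cells engineered with a multimerized C/EBPα binding site driving luciferase were incubated with compound in 384-well format, in triplicate, at multiple 2-fold doses. Toxicity was read by Alamar Blue fluorescence. Growth is expressed relative to untreated U937 cells.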

U-937 [2] = test: Induction of rat C/EBPalpha expression transfected in human U937 cells after 24 hrs by luciferase reporter gene assay relative to ATRA; assay type: functional
How it was run: (§2)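 Engineered U937 line (4X C/EBPα binding site driving a luciferase reporter) incubated 24 h with or without sample in 384-well plates, in triplicate, across multiple 2-fold doses. Luminescence was read after adding Britelite reagent. ATRA ran on each plate as positive control. Fold induction was normalized to ATRA induction.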

U-937 [3] = test: Induction of rat C/EBPalpha expression transfected in human U937 cells at 50 uM after 24 hrs by luciferase reporter gene assay relative to ATRA; assay type: functional; how it was run: as §2
U-937 [4] = test: Cytotoxicity against human U937 cells after 24 hrs by alamar blue assay; assay type: cell-based; settings: U-937, 24 h
How it was run: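 U937 cells exposed to test sample for 24 h in 384-well format. Toxicity read by Alamar Blue fluorescence and expressed as growth relative to untreated U937 cells. Value is the concentration giving 50% growth inhibition, from multiple 2-fold doses tested in triplicate.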

U-937 [5] = test: Induction of rat C/EBPalpha expression transfected in human U937 cells at 3.1 uM after 24 hrs by luciferase reporter gene assay relative to ATRA; assay type: functional
How it was run: (§3)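 U937 cells carry a luciferase reporter driven by a multimerized C/EBPα binding site (U937 4X C/EBPα). Cells incubated 24 h with or without test sample in 384-well plates, then luciferase read by luminescence. ATRA included on each plate as positive control, and fold induction normalized to ATRA. Multiple 2-fold doses tested in triplicate.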

[6] = Cytotoxicity against human U937 cells assessed as cell growth at 3.1 uM after 24 hrs by alamar blue assay; assay type: cell-based, U-937; settings: read-out: Activity
How it was run: (§4)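 U937 cells incubated 24 h with test sample in multiple 2-fold doses, tested in triplicate, in 384-well format. Cell growth read by Alamar Blue fluorescence relative to untreated U937 cells. Value is growth at the concentration giving maximum C/EBPα fold induction.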

[7] = Cytotoxicity against human U937 cells assessed as cell growth at 25 uM after 24 hrs by alamar blue assay; assay type: cell-based, U-937; settings: read-out: Activity; how it was run: as §1
U-937 [8] = test: Induction of rat C/EBPalpha expression transfected in human U937 cells at 25 uM after 24 hrs by luciferase reporter gene assay relative to ATRA; assay type: functional; how it was run: as §2
[9] = Cytotoxicity against human U937 cells assessed as cell growth at 12 uM after 24 hrs by alamar blue assay; assay type: cell-based, U-937; settings: read-out: Activity; how it was run: as §1
U-937 [10] = test: Induction of rat C/EBPalpha expression transfected in human U937 cells at 12 uM after 24 hrs by luciferase reporter gene assay relative to ATRA; assay type: functional; how it was run: as §2
U-937 [11] = test: Induction of rat C/EBPalpha expression transfected in human U937 cells at 0.78 uM after 24 hrs by luciferase reporter gene assay relative to ATRA; assay type: functional; how it was run: as §3
[12] = Cytotoxicity against human U937 cells assessed as cell growth at 0.78 uM after 24 hrs by alamar blue assay; assay type: cell-based, U-937; settings: read-out: Activity; how it was run: as §4
U-937 [13] = test: Induction of rat C/EBPalpha expression transfected in human U937 cells at 6.2 uM after 24 hrs by luciferase reporter gene assay relative to ATRA; assay type: functional; how it was run: as §3
[14] = Cytotoxicity against human U937 cells assessed as cell growth at 6.2 uM after 24 hrs by alamar blue assay; assay type: cell-based, U-937; settings: read-out: Activity; how it was run: as §4
U-937 [15] = test: Induction of rat C/EBPalpha expression transfected in human U937 cells after 24 hrs by luciferase reporter gene assay relative to control; assay type: functional; how it was run: as §3
HL-60 = test: Induction of rat C/EBPalpha expression transfected in human HL60 cells after 24 hrs by luciferase reporter gene assay relative to control; assay type: functional

Structure (SMILES): COc1cc2c3cc1Oc1c(OC)c(OC)cc4c1[C@H](Cc1ccc(O)c(c1)-c1cc(ccc1OC)C[C@H]3N(C)CC2)N(C)CC4 [FUNIFERINE]
- viability at 24 h, 50 µM [1]: 94%
- MED (U-937 [2]): 12 µM
- fold change (FC) (U-937 [3]): 2.2
- IC50 (U-937 [4]): > 50 µM

Structure (SMILES): COc1ccc2cc1Oc1ccc(cc1)C[C@H]1c3cc(c(OC)cc3CCN1C)Oc1c(O)c(OC)cc3c1[C@H](C2)N(C)CC3 [FANGCHINOLINE]
- viability at 24 h, 50 µM [1]: 102%
- MED (U-937 [2]): 25 µM
- fold change (FC) (U-937 [3]): 2
- IC50 (U-937 [4]): > 50 µM

Structure (SMILES): COc1ccc2cc1Oc1ccc(cc1)C[C@H]1NCCc3cc(OC)c(cc31)Oc1c(O)c(OC)cc3c1CCN(C)[C@@H]3C2 [NORPANURENSINE]
- viability at 24 h, 50 µM [1]: 113%
- MED (U-937 [2]): 12 µM
- fold change (FC) (U-937 [3]): 2.5
- IC50 (U-937 [4]): > 50 µM

Structure (SMILES): COc1cc2c3c4c1Oc1cc5c(cc1O4)[C@@H](Cc1ccc(O)c(c1)Oc1ccc(cc1)C[C@@H]3N(C)CC2)N(C)CC5 [TRIGILLETINE]
- MED (U-937 [2]): >50 µM
- fold change (FC) (U-937 [5]): 0.8
- IC50 (U-937 [4]): 50 µM
- viability at 24 h, 3.1 µM [6]: 108%

Structure (SMILES): COc1ccc2cc1Oc1ccc(cc1)C[C@@H]1c3cc(c(OC)cc3CCN1C)Oc1c(OC)c(OC)cc3c1[C@H](C2)N(C)CC3 [ISOTETRANDRINE]
- MED (U-937 [2]): 12 µM
- viability at 24 h, 25 µM [7]: 69%
- fold change (FC) (U-937 [8]): 1.2
- IC50 (U-937 [4]): > 50 µM

Structure (SMILES): COc1ccc2cc1Oc1ccc(cc1)C[C@H]1c3c(cc(OC)c(O)c3Oc3cc4c(cc3OC)CCN(C)[C@@H]4C2)CCN1C [HOMOAROMOLINE]
- viability at 24 h, 50 µM [1]: 80%
- MED (U-937 [2]): 3.1 µM
- fold change (FC) (U-937 [3]): 1.9
- IC50 (U-937 [4]): > 50 µM

Structure (SMILES): COc1ccc2cc1-c1cc(ccc1O)C[C@H]1c3cc4c(cc3CCN1C)Oc1c(OC)cc3c(c1O4)[C@H](C2)N(C)CC3 [TILIACORININE]
- MED (U-937 [2]): 12 µM
- viability at 24 h, 12 µM [9]: 63%
- fold change (FC) (U-937 [10]): 1.9
- IC50 (U-937 [4]): 25 µM

Structure (SMILES): COc1ccc(C[C@H]2c3cc(OC)c(OC)c(OC)c3CC[N+]2(C)C)cc1Oc1ccc(C[C@H]2c3cc(OC)c4c(c3CCN2C)OCO4)cc1.[Cl-] [THALISTYLINE]
- MED (U-937 [2]): >50 µM
- fold change (FC) (U-937 [11]): 0.9
- IC50 (U-937 [4]): > 50 µM
- viability at 24 h, 0.78 µM [12]: 133%

Structure (SMILES): COc1ccc2cc1Oc1ccc(cc1)CC1=NCCc3cc(OC)c(OC)c(c31)Oc1cc3c(cc1OC)CCN(C)[C@@H]3C2 [EPISTEPHANINE]
- fold change (FC) (U-937 [13]): 0.9
- MED (U-937 [2]): >50 µM
- viability at 24 h, 6.2 µM [14]: 99%
- IC50 (U-937 [4]): > 50 µM

Structure (SMILES): COc1ccc2cc1Oc1ccc(cc1)C[C@@H]1c3c(cc(OC)c4c3Oc3cc5c(cc3O4)CCN[C@@H]5C2)CCN1C [TELOBINE]
- MED (U-937 [2]): 1.5 µM
- fold change (FC) (U-937 [5]): 1.9
- IC50 (U-937 [4]): 12 µM
- viability at 24 h, 3.1 µM [6]: 82%

Structure (SMILES): COc1ccc2cc1Oc1ccc(cc1)C[C@H]1c3cc(c(OC)cc3CCN1C)Oc1c(OC)c(OC)cc3c1[C@H](C2)N(C)CC3 [FANCHININ]
- MED (U-937 [2]): >50 µM
- viability at 24 h, 25 µM [7]: 69%
- fold change (FC) (U-937 [8]): 0.9
- IC50 (U-937 [4]): > 50 µM

Structure (SMILES): COc1cc2c3c(O)c1OCc1ccc(cc1)C[C@@H]1c4c(cc(OC)c(OC)c4Oc4ccc(cc4)CC3=NCC2)CCN1C [CISSAMPAREINE]
- MED (U-937 [2]): >50 µM
- fold change (FC) (U-937 [5]): 0.5
- IC50 (U-937 [4]): > 50 µM
- viability at 24 h, 3.1 µM [6]: 78%

Structure (SMILES): COc1cc2c3cc1Oc1cc(ccc1O)C[C@@H]1c4c(cc(OC)c(O)c4Oc4cccc(c4)C[C@H]3N(C)CC2)CCN1C [CHONDODENDRINE]
- MED (U-937 [2]): 12 µM
- fold change (FC) (U-937 [8]): 1.9
- IC50 (U-937 [4]): > 50 µM

Structure (SMILES): COc1cc2c(cc1O)[C@H]1Cc3c(cc(OC)c(OC)c3Oc3cc4c(cc3OC)CCN(C)[C@@H]4Cc3ccc(O)cc3)[C@@H](C2)N1C [HERVELINE O]
- MED (U-937 [2]): >50 µM
- viability at 24 h, 25 µM [7]: 108%
- fold change (FC) (U-937 [8]): 0.46
- IC50 (U-937 [4]): > 50 µM

Structure (SMILES): COc1cc2c3cc1Oc1c(OC)c(OC)cc4c1[C@H](Cc1cc5c(c(c1)Oc1ccc(cc1)C[C@@H]3N(C)CC2)OCO5)N(C)CC4 [TENUIPINE]
- MED (U-937 [2]): 25 µM
- viability at 24 h, 25 µM [7]: 105%
- fold change (FC) (U-937 [8]): 1.4
- IC50 (U-937 [4]): > 50 µM

Structure (SMILES): CC1=C(/C=C/C(C)=C/C=C/C(C)=C/C(=O)O)C(C)(C)CCC1 [TRETINOIN]
- fold change (FC) (U-937 [15]): 2
- fold change (FC) (HL-60): 2

Structure (SMILES): COc1ccc(CC2c3cc(OC)c(OC)cc3CCN2C)cc1OC (stereo unspecified) [LAUDANOSINE]
- MED (U-937 [2]): >50 µM
- fold change (FC) (U-937 [8]): 0

Structure (SMILES): COc1cc2c3cc1Oc1c(OC)c(OC)cc4c1[C@@H](Cc1ccc(O)c(c1)Oc1ccc(cc1)C[C@@H]3N(C)CC2)N(C)CC4 [BERBAMINE]
- viability at 24 h, 50 µM [1]: 70%
- MED (U-937 [2]): 25 µM
- fold change (FC) (U-937 [3]): 1.2
- IC50 (U-937 [4]): > 50 µM

Structure (SMILES): COc1cc2c3cc1Oc1c(O)c(OC)cc4c1[C@@H](Cc1ccc(O)c(c1)Oc1ccc(cc1)C[C@@H]3N(C)CC2)N(C)CC4 [OBAMEGINE]
- MED (U-937 [2]): 3 µM
- viability at 24 h, 12 µM [9]: 89%
- fold change (FC) (U-937 [10]): 2.6
- IC50 (U-937 [4]): 25 µM

Structure (SMILES): COc1ccc(C[C@H]2c3cc(OC)c(OC)c(OC)c3CC[N+]2(C)C)cc1Oc1ccc(C[C@H]2c3cc4c(c(OC)c3CC[N+]2(C)C)OCO4)cc1.[I-].[I-] [THALISTYLINE DIMETHOIODIDE]
- MED (U-937 [2]): >50 µM
- fold change (FC) (U-937 [5]): 0.4
- IC50 (U-937 [4]): > 50 µM
- viability at 24 h, 3.1 µM [6]: 116%

Structure (SMILES): COc1cc2c(cc1Oc1ccc(OC)c3c1C[C@H]1c4c(cc(OC)c(OC)c4-3)CCN1C)C[C@H]1c3c(cc(OC)c(OC)c3-2)CCN1C
- MED (U-937 [2]): >50 µM
- viability at 24 h, 25 µM [7]: 61%
- fold change (FC) (U-937 [8]): 0.9
- IC50 (U-937 [4]): > 50 µM

Structure (SMILES): COc1ccc2cc1Oc1ccc(cc1)C[C@H]1c3c(cc4c(c3Oc3cc5c(cc3OC)CCN(C)[C@@H]5C2)OCO4)CCN1C [CEPHARANTHINE]
- MED (U-937 [2]): 12 µM
- viability at 24 h, 12 µM [9]: 87%
- fold change (FC) (U-937 [10]): 1
- IC50 (U-937 [4]): > 50 µM

Structure (SMILES): COc1ccc2cc1Oc1ccc(cc1)C[C@@H]1c3cc(c(OC)cc3CCN1C)Oc1c(OC)c(OC)cc3c1[C@@H](C2)N(C)CC3 [PHAEANTHINE]
- MED (U-937 [2]): >50 µM
- viability at 24 h, 12 µM [9]: 104%
- fold change (FC) (U-937 [10]): 0.75
- IC50 (U-937 [4]): 50 µM

Structure (SMILES): COC1=CC2=C3[C@H](Cc4cc5c(c(c4)Oc4ccc(cc4)C[C@H]4c6cc7c(cc6CCN4C)OC[C@@]3(O7)C1=O)OCO5)N(C)CC2 [REPANDULINE]
- viability at 24 h, 50 µM [1]: 67%
- MED (U-937 [2]): 50 µM
- fold change (FC) (U-937 [3]): 1.5
- IC50 (U-937 [4]): > 50 µM
